Test results from ChEMBL document CHEMBL1127630, “New dual inhibitors of neutral endopeptidase and angiotensin-converting enzyme: rational design, bioavailability, and pharmacological responses in experimental hypertension” (J Med Chem, 1994).

Legend:
[1] = biological target: T1, Angiotensin-converting enzyme (Mus musculus, UniProt P09470); assay: Inhibitory potency against angiotensin converting enzyme by displacement of [3H]trandolaprilate binding in mouse lung
T1 sequence (P09470 whole entry): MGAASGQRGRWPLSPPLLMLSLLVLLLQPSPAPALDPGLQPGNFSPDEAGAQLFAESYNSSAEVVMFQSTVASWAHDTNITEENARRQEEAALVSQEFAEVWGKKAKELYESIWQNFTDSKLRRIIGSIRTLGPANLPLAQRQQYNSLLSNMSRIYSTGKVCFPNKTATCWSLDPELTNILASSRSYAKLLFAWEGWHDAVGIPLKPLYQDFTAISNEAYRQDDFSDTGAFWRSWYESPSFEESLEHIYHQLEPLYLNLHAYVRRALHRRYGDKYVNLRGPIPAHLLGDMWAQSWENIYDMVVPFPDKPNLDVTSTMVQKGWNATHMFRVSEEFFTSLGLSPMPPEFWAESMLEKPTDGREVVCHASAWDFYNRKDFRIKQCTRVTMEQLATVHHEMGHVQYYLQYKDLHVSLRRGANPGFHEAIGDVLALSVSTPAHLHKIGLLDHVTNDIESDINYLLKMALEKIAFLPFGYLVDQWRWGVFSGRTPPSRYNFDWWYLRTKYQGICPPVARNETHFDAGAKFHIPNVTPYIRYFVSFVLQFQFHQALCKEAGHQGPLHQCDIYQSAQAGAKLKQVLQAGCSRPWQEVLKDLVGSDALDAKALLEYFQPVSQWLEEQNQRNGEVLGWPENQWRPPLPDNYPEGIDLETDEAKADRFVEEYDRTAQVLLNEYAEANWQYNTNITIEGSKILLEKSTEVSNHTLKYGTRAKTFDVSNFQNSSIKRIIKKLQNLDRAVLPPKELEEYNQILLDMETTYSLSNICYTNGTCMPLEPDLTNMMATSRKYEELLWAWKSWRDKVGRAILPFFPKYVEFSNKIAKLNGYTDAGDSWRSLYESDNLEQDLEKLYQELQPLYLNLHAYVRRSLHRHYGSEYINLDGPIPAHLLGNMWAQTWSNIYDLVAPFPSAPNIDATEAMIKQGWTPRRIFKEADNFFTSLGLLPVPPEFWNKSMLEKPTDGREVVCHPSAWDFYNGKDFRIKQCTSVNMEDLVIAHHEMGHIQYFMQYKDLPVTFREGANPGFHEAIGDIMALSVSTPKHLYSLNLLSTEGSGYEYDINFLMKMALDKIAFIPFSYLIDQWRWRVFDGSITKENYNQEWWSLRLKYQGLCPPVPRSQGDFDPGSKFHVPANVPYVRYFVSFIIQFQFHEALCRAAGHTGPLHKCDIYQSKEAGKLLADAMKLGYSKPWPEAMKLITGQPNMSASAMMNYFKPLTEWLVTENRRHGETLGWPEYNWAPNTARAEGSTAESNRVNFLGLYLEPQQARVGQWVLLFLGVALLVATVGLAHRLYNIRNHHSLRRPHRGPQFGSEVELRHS

[2] = biological target: T2, Angiotensin-converting enzyme (Mus musculus) (UniProt P09470); assay: In vivo inhibition of lung Angiotensin Converting Enzyme (ACE) in mouse at a dose of 2.6*10e-5 mol/kg after 60 min oral administration; assay type: functional, organism-based
T2 sequence (whole entry): T1 sequence (P09470 whole entry)
Method in brief: (§1)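 Prescreen in mice: single oral dose of 2.6 X 10-5 mol/kg of prodrug (thioacetyl and benzyl ester protected, tested as stereoisomer mixtures). Inhibition of binding of a tritiated ACE probe to lung measured 20 and 60 min after dosing. Mean ± SEM of three experiments, three mice each.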

[3] = biological target: T2, Angiotensin-converting enzyme (Mus musculus); assay: Inhibition of lung Angiotensin Converting Enzyme (ACE) in mouse at a dose of 2.6*10e-5 mol/kg after 20 min oral administration; method in brief: as §1
[4] = biological target: T2, Angiotensin-converting enzyme (Mus musculus); assay: In vivo inhibition of lung ACE was observed at 240 min after oral administration of the compound; assay type: functional, organism-based; set-up: concentration or dose not given beside the values
[5] = biological target: T2, Angiotensin-converting enzyme (Mus musculus); assay: In vivo inhibition of lung ACE was observed at 120 min after oral administration of the compound; assay type: functional, organism-based; set-up: concentration or dose not given beside the values
Mus musculus = assay: In vivo inhibition of lung ACE was observed at 60 min after oral administration; assay type: functional; set-up: concentration or dose not given beside the values
[6] = biological target: T2, Angiotensin-converting enzyme (Mus musculus); assay: In vivo inhibition of lung ACE was observed at 30 min after oral administration of the compound; assay type: organism-based; set-up: concentration or dose not given beside the values
[7] = biological target: T3, Neprilysin (Mus musculus) (UniProt Q61391); assay: Inhibition of Neutral Endopeptidase activity was measured by using the displacement of [3H]HACBOGly from mouse kidney after 2 hr oral administration; set-up: scale not given: the % may be the effect or the level left
T3 sequence (whole entry): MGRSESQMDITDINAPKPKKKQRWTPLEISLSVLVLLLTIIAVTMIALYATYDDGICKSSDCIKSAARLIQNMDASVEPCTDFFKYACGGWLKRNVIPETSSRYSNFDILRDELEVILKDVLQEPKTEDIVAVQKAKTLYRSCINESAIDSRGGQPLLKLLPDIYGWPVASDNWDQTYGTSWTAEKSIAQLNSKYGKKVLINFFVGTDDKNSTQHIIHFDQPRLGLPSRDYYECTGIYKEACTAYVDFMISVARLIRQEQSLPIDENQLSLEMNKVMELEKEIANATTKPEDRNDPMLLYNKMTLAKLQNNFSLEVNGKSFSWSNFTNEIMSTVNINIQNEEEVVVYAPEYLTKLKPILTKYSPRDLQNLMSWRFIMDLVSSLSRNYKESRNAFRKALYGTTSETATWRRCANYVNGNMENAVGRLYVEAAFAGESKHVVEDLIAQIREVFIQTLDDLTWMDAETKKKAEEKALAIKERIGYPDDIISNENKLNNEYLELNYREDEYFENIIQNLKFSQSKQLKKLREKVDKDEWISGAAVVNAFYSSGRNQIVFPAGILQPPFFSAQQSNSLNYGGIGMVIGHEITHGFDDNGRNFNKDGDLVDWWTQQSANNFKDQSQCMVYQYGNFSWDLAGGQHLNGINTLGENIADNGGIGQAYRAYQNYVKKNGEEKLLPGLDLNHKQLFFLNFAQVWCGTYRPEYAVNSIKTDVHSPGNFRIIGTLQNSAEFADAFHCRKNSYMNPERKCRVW
Method in brief: (§2)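 Mice dosed orally at 2.6 X 10-6 mol/kg in 10% ethanol/10% cremophor/80% water. [3H]HACBOGly (1 uCi) injected iv at intervals after dosing. Kidneys taken 15 min later, homogenized in 50 mM Tris-HCl pH 7.4 at 4 °C and filtered, radioactivity counted. Inhibition expressed as percent displacement versus control. Nonspecific binding defined with coinjected retrothiorphan (10.000 eq).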

[8] = biological target: T3, Neprilysin (Mus musculus); assay: Inhibition of Neutral Endopeptidase activity was measured by using the displacement of [3H]HACBOGly from mouse kidney after 4 hr oral administration; set-up: scale not given: the % may be the effect or the level left; method in brief: as §2
[9] = biological target: T3, Neprilysin (Mus musculus); assay: Inhibition of Neutral Endopeptidase activity was measured by using the displacement of [3H]-HACBOGly from mouse kidney after 1 hr oral administration; set-up: scale not given: the % may be the effect or the level left; method in brief: as §2
[10] = biological target: T3, Neprilysin (Mus musculus); assay: Inhibition of Neutral Endopeptidase activity was measured by using the displacement of [3H]HACBOGly from mouse kidney after 8 hr oral administration; set-up: scale not given: the % may be the effect or the level left; method in brief: as §2
[11] = biological target: T3, Neprilysin (Mus musculus); assay: Inhibition of Neutral Endopeptidase activity was measured by using the displacement of [3H]HACBOGly from mouse kidney after 16h oral administration; set-up: scale not given: the % may be the effect or the level left; method in brief: as §2

CCCCC(NC(=O)C(CS)C(C)c1ccccc1)C(=O)O (centres undefined)
IC50 [1]: 7 nM

CC(c1ccc(N)cc1)C(CS)C(=O)NC(Cc1ccc(O)cc1)C(=O)O (centres undefined)
IC50 [1]: 12 nM

C[C@@H](c1ccccc1)[C@@H](CS)C(=O)N[C@@H](Cc1ccccc1)C(=O)O (stereo in doubt; 48b)
Ki [1]: 15 nM

CC(c1ccccc1)C(CS)C(=O)N[C@@H](C)C(=O)O (some centres undefined)
IC50 [1]: 20 nM

CC(=O)Oc1ccc(C[C@H](NC(=O)C(CSC(C)=O)C(C)c2ccccc2)C(=O)OCc2ccccc2)cc1 (some centres undefined)
inhibition [2]: 28%
inhibition [3]: 25%

CC(c1ccccc1)C(CS)C(=O)NC(Cc1ccc(O)cc1)C(=O)O (centres undefined)
IC50 [1]: 4.3 nM

C[C@@H](c1ccccc1)[C@@H](CS)C(=O)N[C@@H](Cc1ccccc1)C(=O)O (stereo in doubt; 48a)
Ki [1]: 26 nM

CC(c1ccccc1)C(CSC(=O)C12CC3CC(CC(C3)C1)C2)C(=O)N[C@@H](C)C(=O)O (some centres undefined)
Control [4]: 35%
Control [5]: 36%
Control (Mus musculus): 39%
Control [6]: 40%

CC(c1ccccc1)C(CSC(=O)c1ccccc1)C(=O)N[C@@H](C)C(=O)O (some centres undefined)
Control [4]: 32%
Control [5]: 44%
Control [7]: 100%
Control [8]: 100%
Control (Mus musculus): 66%
Control [6]: 75%
Control [9]: 100%
Control [10]: 93%
Control [11]: 12%

CC(=O)Oc1ccc(C[C@H](NC(=O)C(CSC(C)=O)C(C)c2ccc(F)cc2)C(=O)OCc2ccccc2)cc1 (some centres undefined)
inhibition [2]: 11%
inhibition [3]: 36%

CCC(c1ccccc1)C(CS)C(=O)NC(Cc1ccc(O)cc1)C(=O)O (centres undefined)
IC50 [1]: 110 nM

CCCC[C@H](NC(=O)C(CSC(C)=O)C(C)c1ccccc1)C(=O)OCc1ccccc1 (some centres undefined)
inhibition [2]: 41%
inhibition [3]: 34%

CC(c1ccc(F)c(F)c1)C(CS)C(=O)NC(Cc1ccc(O)cc1)C(=O)O (centres undefined)
IC50 [1]: 4.5 nM

CC(NC(=O)C(CS)C(C)c1ccc2c(c1)OCO2)C(=O)O (centres undefined)
IC50 [1]: 9.5 nM

Cc1ccccc1C(C)C(CS)C(=O)NC(Cc1ccc(O)cc1)C(=O)O (centres undefined)
IC50 [1]: 210 nM

CC(c1ccccc1)C(CS)C(=O)NCC(=O)O (centres undefined)
IC50 [1]: 32 nM

C[C@H](c1ccccc1)[C@@H](CS)C(=O)N[C@@H](Cc1ccccc1)C(=O)O
Ki [1]: 10 nM

C[C@@H](c1ccccc1)[C@@H](CS)C(=O)N[C@@H](Cc1ccccc1)C(=O)O (stereo in doubt; 48c)
Ki [1]: 1.9 nM

C[C@H](NC(=O)[C@H](CS)[C@@H](C)c1ccccc1)C(=O)O (stereo in doubt; 44a)
Ki [1]: 80 nM

CC(C)CC(NC(=O)C(CS)C(C)c1ccccc1)C(=O)O (centres undefined)
IC50 [1]: 19 nM

CC[C@H](NC(=O)C(CSC(=O)c1ccccc1)C(C)c1ccccc1)C(=O)O (some centres undefined)
Control [4]: 30%
Control [5]: 39%
Control [7]: 97%
Control [8]: 73%
Control (Mus musculus): 57%
Control [6]: 73%
Control [9]: 100%

CC(c1ccccc1)C(CS)C(=O)NC(COCc1ccccc1)C(=O)O (centres undefined)
IC50 [1]: 43 nM

CC(NC(=O)C(CS)C(C)c1ccc(F)cc1)C(=O)O (centres undefined)
IC50 [1]: 10 nM

CC(=O)SCC(C(=O)N[C@@H](Cc1ccc(O)cc1)C(=O)OCc1ccccc1)C(C)c1ccccc1 (some centres undefined)
inhibition [2]: 7%
inhibition [3]: 20%

COc1ccc(C(C)C(CSC(C)=O)C(=O)N[C@@H](Cc2ccc(OC(C)=O)cc2)C(=O)OCc2ccccc2)cc1 (some centres undefined)
inhibition [2]: 33%
inhibition [3]: 14%

CCC[C@H](NC(=O)C(CSC(=O)c1ccccc1)C(C)c1ccccc1)C(=O)O (some centres undefined)
Control [4]: 41%
Control [5]: 49%
Control [7]: 55%
Control [8]: 46%
Control (Mus musculus): 52%
Control [6]: 69%
Control [9]: 70%

CCCC(NC(=O)C(CS)C(C)c1ccccc1)C(=O)O (centres undefined)
IC50 [1]: 4 nM

CC(=O)SCC(C(=O)N[C@@H](C)C(=O)O)C(C)c1ccccc1 (some centres undefined)
Control [4]: 16%
Control [5]: 18%
Control (Mus musculus): 29%
Control [6]: 31%

CC(NC(=O)C(CS)C(C)c1ccc(F)c(F)c1)C(=O)O (centres undefined)
IC50 [1]: 5 nM

CC(=O)Oc1ccc(C[C@H](NC(=O)C(CSC(C)=O)C(C)c2ccc(F)c(F)c2)C(=O)OCc2ccccc2)cc1 (some centres undefined)
inhibition [2]: 19%
inhibition [3]: 24%

CC(c1ccc(O)cc1)C(CS)C(=O)NC(Cc1ccc(O)cc1)C(=O)O (centres undefined)
IC50 [1]: 7.9 nM

C[C@H](NC(=O)[C@H](CS)[C@@H](C)c1ccccc1)C(=O)O (stereo in doubt; 44d)
Ki [1]: 95 nM

C[C@H](NC(=O)[C@H](CS)[C@@H](C)c1ccccc1)C(=O)O (stereo in doubt; 44b)
Ki [1]: 16 nM

CC(=O)SCC(C(=O)N[C@@H](C)C(=O)OCc1ccccc1)C(C)c1ccc(F)c(F)c1 (some centres undefined)
inhibition [2]: 22%
inhibition [3]: 35%

O=C(NC(Cc1ccc(O)cc1)C(=O)O)C(CS)Cc1ccccc1 (centres undefined)
IC50 [1]: 25 nM

CC(c1ccc(F)cc1)C(CS)C(=O)NC(Cc1ccc(O)cc1)C(=O)O (centres undefined)
IC50 [1]: 6.9 nM

CCC(NC(=O)C(CS)C(C)c1ccccc1)C(=O)O (centres undefined)
IC50 [1]: 5.4 nM

C[C@H](NC(=O)[C@H](CS)[C@@H](C)c1ccccc1)C(=O)O (stereo in doubt; 44c)
Ki [1]: 4.5 nM

COc1cc(C(C)C(CS)C(=O)NC(Cc2ccc(O)cc2)C(=O)O)ccc1O (centres undefined)
IC50 [1]: 14 nM

CC(c1ccccc1)C(CSC(=O)C12CC3CC(CC(C3)C1)C2)C(=O)N[C@@H](C)C(=O)OCc1ccccc1 (some centres undefined)
Control [4]: 16%
Control [5]: 42%
Control (Mus musculus): 34%
Control [6]: 41%

COc1ccc(C(C)C(CS)C(=O)NC(Cc2ccc(O)cc2)C(=O)O)cc1OC (centres undefined)
IC50 [1]: 4 nM

CC(C)C(NC(=O)C(CS)C(C)c1ccccc1)C(=O)O (centres undefined)
IC50 [1]: 100 nM

COc1ccc(C(C)C(CS)C(=O)NC(Cc2ccc(O)cc2)C(=O)O)cc1 (centres undefined)
IC50 [1]: 3.6 nM
